For series [1], the system named is QGY-7703. The experiment in a line: Antiproliferative activity against human QGY-7703 cells assessed as reduction in cell viability incubated for 48 hrs by MTT assay. The format is functional, cell-based. Particulars: QGY-7703, 48 h. Put shortly: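 MTT assay after 48 h exposure at six concentrations, range chosen by cytotoxicity. Inhibition = (ODcontrol − ODtest)/ODcontrol × 100%; IC50 is the concentration halving OD versus untreated cells. Means ± SD of three independent determinations. HepG2 and SMMC-7721 grown in DMEM, QGY-7703 and LO2 in RPMI 1640, with 10% FBS at 37 °C.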
On the technique in general: Tetrazolium dyes change colour on reduction, which living cells bring about.

The target of series [2] is T1, Nuclear receptor subfamily 4immunitygroup A member 1 (Homo sapiens, UniProt P22736). Briefly: Modulation of Nur77 in human HepG2 cells assessed as induction of Nur77 translocation into cytoplasm from nucleus by measuring increase in protein expression in cytoplasm at 2 uM by western blot analysis. The format is subcellular. Particulars: filed as modulator, time 1-8 hrs, TDE = time-dependent effect. Put shortly: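 HepG2 given 2.0 µM for set times; cells swollen 10 min on ice in HEPES/NaCl/EDTA/CaCl2/MgCl2 buffer, 0.1% NP40 added, spun 15000 rpm 3 min at 4 °C giving cytoplasmic supernatant; pellet extracted in RIPA. Fractions blotted for Nur77, with PARP (nuclear) and tubulin (cytoplasmic) as loading controls.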
T1 sequence (P22736 whole entry): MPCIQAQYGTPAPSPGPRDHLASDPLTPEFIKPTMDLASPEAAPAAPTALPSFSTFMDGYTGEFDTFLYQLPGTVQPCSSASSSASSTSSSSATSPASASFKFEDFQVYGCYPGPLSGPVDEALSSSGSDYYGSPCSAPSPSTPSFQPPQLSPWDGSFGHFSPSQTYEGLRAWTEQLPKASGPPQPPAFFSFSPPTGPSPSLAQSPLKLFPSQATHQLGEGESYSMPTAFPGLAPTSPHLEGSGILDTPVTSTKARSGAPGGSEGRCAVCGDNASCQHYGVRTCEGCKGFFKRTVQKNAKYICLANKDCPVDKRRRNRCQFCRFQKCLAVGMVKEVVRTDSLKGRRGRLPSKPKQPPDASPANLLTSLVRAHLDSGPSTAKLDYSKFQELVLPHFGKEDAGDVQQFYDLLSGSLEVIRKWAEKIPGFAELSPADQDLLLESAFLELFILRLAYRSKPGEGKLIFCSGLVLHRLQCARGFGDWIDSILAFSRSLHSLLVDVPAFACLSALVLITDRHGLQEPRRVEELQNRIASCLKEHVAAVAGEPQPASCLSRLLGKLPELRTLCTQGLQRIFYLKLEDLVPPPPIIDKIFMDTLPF
(Immunoblotting shows a protein as a band on a membrane.)

Series [3] deals with QGY-7703. The experiment in a line: Antiproliferative activity against human QGY-7703 cells assessed as reduction in cell viability at 2 uM by MTT assay. The format is functional, cell-based. Particulars: time 12-48 hrs, TDE = time-dependent effect. Put shortly: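 Cells treated with 2.0 µM over a time course; viability read by MTT. HepG2, SMMC-7721 kept in DMEM, QGY-7703 in RPMI 1640, with 10% FBS at 37 °C and 5% CO2.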

In series [4] the test system is HepG2. The experiment in a line: Inhibition of colony formation in human HepG2 cells at 2 uM incubated for 24 hrs measured after cell culturing for 15 days in normal medium by crystal violet staining based assay. Particulars: time 16.0 day. The format is functional. The method, boiled down:
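500 HepG2, QGY-7703 or SMMC-7721 cells per well allowed to attach 24 h, exposed to DMSO or 2.0 µM for 24 h, then grown 15 days in plain medium. Colonies fixed 30 min in 4% paraformaldehyde, stained 15 min with 0.1% crystal violet, photographed and counted.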

Series [5] deals with HepG2. Briefly: Induction of morphological changes in human HepG2 cells assessed as reduction in cell number at 1 to 2 uM incubated for 6 to 12 hrs by phase contrast microscopic analysis. The format is functional, cell-based. The settings on record: dose 1-2 µM, time 6-12 hrs. The method, boiled down: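 HepG2 cells given graded concentrations; morphology monitored at set time points by phase-contrast optical microscopy.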

Series [6] has as its system QGY-7703. Briefly: Induction of apoptosis in human QGY-7703 cells assessed as increase in cleaved PARP level at 0.5 to 2 uM incubated for 12 hrs by Western blot analysis. The format is functional, cell-based. The settings on record: dose 0.5-2 µM. The method, boiled down: (§1)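 QGY-7703 (RPMI 1640, 10% FBS) and SMMC-7721 (DMEM) cells at 37 °C, 5% CO2, treated with graded concentrations for 12 h. RIPA lysates (40-80 µg protein) run on SDS-PAGE, transferred to nitrocellulose, immunoblotted for cleaved PARP; chemiluminescence read-out.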

The subject of series [7] is SMMC-7721. The experiment in a line: Induction of apoptosis in human SMMC-7721 cells assessed as increase in cleaved PARP level at 0.5 to 2 uM incubated for 12 hrs by Western blot analysis. The format is functional, cell-based. Particulars: dose 0.5-2 µM. Put shortly:
as §1

In series [8] the test system is HepG2. Briefly: Induction of autophagy in Nur77 knockout human HepG2 cells assessed as increase in GFP-LC3 puncta formation at 2 uM after 6 hrs by fluorescence microscopic method. The format is functional, cell-based. Put shortly: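 HepG2, or HepG2 and shNur77 HepG2, transfected with GFP-LC3, then given vehicle or 2.0 µM for 6 h; GFP-LC3 puncta visualised by fluorescence microscopy alongside phase-contrast images.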

Series [9] has as its system HepG2. The experiment in a line: Induction of endoplasmic reticulum stress in human HepG2 cells assessed as increase in CHOP protein expression incubated for 12 hrs by Western blot analysis. Particulars: dose 0.5-2 µM. The format is functional, cell-based. Put shortly: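 HepG2, QGY-7703 and SMMC-7721 treated with graded concentrations for 12 h. Lysed in RIPA with inhibitors; 40-80 µg protein separated by SDS-PAGE, blotted to nitrocellulose, blocked 1 h in 5% milk, primary antibodies overnight (LC3, Beclin1, Bip, CHOP, TRB3), HRP secondaries, chemiluminescence.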

Series [10] has as its system HepG2. Briefly: Upregulation of Nur77 expression in human HepG2 cells at 2 uM measured after 1 to 6 hrs by western blot analysis. The format is functional, cell-based. The settings on record: time 1-6 hrs. The method, boiled down: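 HepG2, QGY-7703 and SMMC-7721 cells treated with the indicated concentrations for 6 h. HepG2 also given 2.0 µM over a time course. Lysis in RIPA with protease and phosphatase inhibitors; 40-80 µg protein by SDS-PAGE, nitrocellulose transfer. Membranes blocked with 5% milk, primary antibody overnight, HRP secondary, chemiluminescence. GAPDH as loading control.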

Series [11] relates to HepG2. The experiment in a line: Induction of endoplasmic reticulum stress in human HepG2 cells assessed as increase in p-EIF2a expression at 2 uM measured after 1 to 4 hrs by Western blot analysis. The format is functional, cell-based. Particulars: time 1-4 hrs. Put shortly: (§2)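 HepG2 exposed to 2.0 µM over a time course; Nur77, Bip, p-EIF2a, TRB3 and LC3 levels followed by Western blot of RIPA lysates.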

Series [12] concerns HepG2. Briefly: Induction of endoplasmic reticulum stress in human HepG2 cells assessed as increase in TRB3 expression at 2 uM measured after 1 to 4 hrs by Western blot analysis. The format is functional, cell-based. The settings on record: time 1-4 hrs. Put shortly: as §2
For series [13], the system named is HepG2. The experiment in a line: Induction of autophagy in human HepG2 cells assessed as increase in LC3-II expression at 2 uM measured after 4 to 6 hrs by Western blot analysis. The format is functional, cell-based. The settings on record: time 4-6 hrs. The method, boiled down: as §2
Series [14] deals with HepG2. Briefly: Induction of apoptosis in human HepG2 cells assessed as Bax/Bcl-2 ratio at 2 uM pretreated with autophagy inhibitor, 3-methyladenine for 2 hrs followed by incubation with compound for 12 hrs by Western blot analysis. The format is functional, cell-based.
A short description of series [15]: Toxicity in BALB/c mouse xenografted with human HepG2 cells assessed as effect on body weight at 10 to 20 mg/kg/day, ip administered for 15 days. The settings on record: in vivo, 360 h, dose 10-20 mg/kg/day, time 15 day. The format is organism-based. The method, boiled down: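 Male Balb/c mice, 4 weeks old, injected subcutaneously in the flank with 5×10^6 HepG2 cells. At about 100 mm³, 15 mice randomized into vehicle, 10 and 20 mg/kg groups. Dosed i.p. once daily for 15 days. Tumour size and body weight measured daily; mice euthanized at the end.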
For orientation: Xenograft models place foreign cells or tissue in a host animal.

Series [16] has as its target T1, Nuclear receptor subfamily 4immunitygroup A member 1. The experiment in a line: Binding affinity to Nur77 ligand binding domain (unknown origin) assessed as fast association/dissociation kinetics by surface plasmon resonance analysis. The settings on record: filed as modulator. The method, boiled down:
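SPR with Nur77-LBD, analyte injected at a series of concentrations; KD (equilibrium dissociation constant) and association/dissociation kinetics derived from the sensorgrams.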

For series [17], the system named is HepG2. The experiment in a line: Induction of apoptosis in human HepG2 cells assessed as late apoptotic cells at 2 uM incubated for 12 hrs by Annexin V-FITC/PI staining based flow cytometry (reference value: 1.1 to 2.75%). The format is functional.
Series [18] relates to HepG2. The experiment in a line: Induction of apoptosis in human HepG2 cells transfected with shRNA assessed as early apoptotic cells at 2 uM incubated for 12 hrs by Annexin V-FITC/PI staining based flow cytometry (reference value: 5.09%). The format is functional.

Activity calls are given as the source filed them. No cut-off for these calls is given here.

In general, IC50 refers to the midpoint of a concentration-inhibition curve.

As for `COc1cccc2c(Nc3ccc4[nH]c(C(=O)N/N=C/c5ccc(SC)cc5)cc4c3)cc(C)nc12`, the concentration for half-maximal inhibition (IC50) in series [1] is 890 nM. The Activity result in series [2] was “Tde”; in series [3], “Tde”; in series [6] it was “Dose-dependent effect”; in series [7], “Dose-dependent effect”; in series [9] it was “Dose-dependent effect”; in series [15] it was “Non-Toxic”. The Activity in series [17] stood at 55.6%; in series [18], 16.2%. The inhibition result in [4] was “Active”. For the same molecule, the result in [5], in series [10], in [11], in series [12], in series [13] and in [16] was Active. The outcome in [8] and in [14] was inactive.

Values taken from ChEMBL document CHEMBL4765399, “Design, synthesis, and biological evaluation of 5-((8-methoxy-2-methylquinolin-4-yl)amino)-1H-indole-2-carbohydrazide derivatives as novel Nur77 modulators” (Eur J Med Chem, 2020).
